Experimental data: ChEMBL document CHEMBL1122319, “Substituted (2-phenoxyphenyl)acetic acids with antiinflammatory activity. 1” (J Med Chem, 1983)

Tests used:
Type in all cases: functional
Rattus norvegicus [1] = test: Reduction in paw swelling at 100 mg/kg po dose in rat using adjuvant arthritis test.
Rattus norvegicus [2] = species on record: Rattus norvegicus; test: (§1) Potency relative to [2-(2,4-Dichloro-phenoxy)-phenyl]-acetic acid in rat adjuvant arthritis test
Rattus norvegicus [3] = test: Reduction in paw swelling at 100 mg/kg po dose in rat using adjuvant arthritis test; value is +10 indicates exacerbation of paw swelling.
Rattus norvegicus [4] = test: Reduction in paw swelling at 100 mg/kg po dose in rat using adjuvant arthritis test; value is +23 indicates exacerbation of paw swelling.
Rattus norvegicus [5] = test: Reduction in paw swelling at 100 mg/kg po dose in rat using adjuvant arthritis test; value is +8 indicates exacerbation of paw swelling.
Rattus norvegicus [6] = test: Reduction in paw swelling at 100 mg/kg po dose in rat using adjuvant arthritis test; value is +14 indicates exacerbation of paw swelling.
Rattus norvegicus [7] = species on record: Rattus norvegicus; test: Minimum ulcerogenic dose(MUD) of the compound.
Rattus norvegicus [8] = species on record: Rattus norvegicus; test: Minimum ulcerogenic dose(MUD) of the compound;Value ranges from (400-800)
Rattus norvegicus [9] = test: Reduction in paw swelling at 100 mg/kg po dose in rat using adjuvant arthritis test; value is +6 indicates exacerbation of paw swelling.
Rattus norvegicus [10] = test: Reduction in paw swelling at 100 mg/kg po dose in rat using adjuvant arthritis test; value is +12 indicates exacerbation of paw swelling.
Rattus norvegicus [11] = test: Reduction in paw swelling at 100 mg/kg po dose in rat using adjuvant arthritis test; value is +9 indicates exacerbation of paw swelling.
Rattus norvegicus [12] = species on record: Rattus norvegicus; test: as §1; remark: listed apart in the source
Procedure, shortened: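 Established (therapeutic) adjuvant arthritis test in rats: the drug was given after arthritis had fully developed. Relative potency against the reference standard was derived from a three-dose-level assay based on paw volume changes.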

Rattus norvegicus [13] = test: Reduction in paw swelling at 100 mg/kg po dose in rat using adjuvant arthritis test; value is +1 indicates exacerbation of paw swelling.
Rattus norvegicus [14] = test: Reduction in paw swelling at 100 mg/kg po dose in rat using adjuvant arthritis test; value is +3 indicates exacerbation of paw swelling.
Rattus norvegicus [15] = test: Reduction in paw swelling at 100 mg/kg po dose in rat using adjuvant arthritis test; value is +7 indicates exacerbation of paw swelling.
Rattus norvegicus [16] = test: Reduction in paw swelling at 100 mg/kg po dose in rat using adjuvant arthritis test; value is +4 indicates exacerbation of paw swelling.
Rattus norvegicus [17] = test: Reduction in paw swelling at 100 mg/kg po dose in rat using adjuvant arthritis test; value is +13 indicates exacerbation of paw swelling.
Rattus norvegicus [18] = test: Reduction in paw swelling at 100 mg/kg po dose in rat using adjuvant arthritis test; value is +5 indicates exacerbation of paw swelling.
Rattus norvegicus [19] = test: Reduction in paw swelling at 100 mg/kg po dose in rat using adjuvant arthritis test; value is +20 indicates exacerbation of paw swelling.
Rattus norvegicus [20] = test: Reduction in paw swelling at 100 mg/kg po dose in rat using adjuvant arthritis test; value is +2 indicates exacerbation of paw swelling.

Row | SMILES | Reduction (Rattus norvegicus [1]) | Relative potency (Rattus norvegicus [2]) | other results
1 | CCCCCc1ccc(Oc2ccc(C)cc2CC(=O)O)c(Cl)c1 | 23 | 0.3 | –
2 | COc1cccc(Oc2ccc(C)cc2CC(=O)O)c1 | – | – | Reduction (Rattus norvegicus [3]): 10
3 | CCc1cc(Cl)ccc1Oc1ccc(C)cc1CC(=O)O | 17 | 0.4 | –
4 | Cc1ccc(Oc2ccc(Cl)cc2)c(CC(=O)O)c1 | 9 | 0.7 | –
5 | OCCc1ccccc1Oc1ccc(Cl)cc1Cl | 32 | 0.7 | –
6 | Cc1ccc(Oc2c(Cl)cccc2CC(=O)O)c(Cl)c1 | – | – | Reduction (Rattus norvegicus [4]): 23
7 | CCCCc1ccc(Oc2ccc(C)cc2CC(=O)O)c(Cl)c1 | 25 | 0.9 | –
8 | NC(=O)Cc1ccccc1Oc1ccc(Cl)cc1Cl | 33 | 1.3 | –
9 | CCCCc1ccc(Oc2ccc(C)cc2Cl)c(CC(=O)O)c1 | – | – | Reduction (Rattus norvegicus [5]): 8
10 | Cc1ccc(Oc2cc(C)c(C)cc2CC(=O)O)c(Cl)c1 | – | – | Reduction (Rattus norvegicus [6]): 14
11 | CCc1ccc(Oc2ccc(C)cc2CC(=O)O)c(Cl)c1 | 40 | 1.1 | MUD (Rattus norvegicus [7]): >800 mg/kg
12 | Cc1ccc(Oc2ccc(Cl)cc2Cl)c(CC(=O)O)c1 | 29 | 0.8 | –
13 | Cc1ccc(Oc2ccc(C(C)(C)C)cc2Cl)c(CC(=O)O)c1 | 34 | 1.6 | MUD (Rattus norvegicus [7]): >500 mg/kg
14 | CCC(C)c1ccc(Oc2ccc(C)cc2CC(=O)O)c(Cl)c1 (stereo not drawn) | 42 | 3 | MUD (Rattus norvegicus [8]): 800 mg/kg
15 | COc1ccc(Oc2ccc(C)cc2Cl)c(CC(=O)O)c1 | – | – | Reduction (Rattus norvegicus [9]): 6
16 | Cc1ccc(Oc2cc(Cl)ccc2C)c(CC(=O)O)c1 | 15 | 0.2 | –
17 | COc1ccccc1Oc1ccccc1CC(=O)O | 38 | 0.7 | –
18 | COc1cc(Oc2ccc(C)cc2Cl)c(CC(=O)O)cc1C | – | – | Reduction (Rattus norvegicus [10]): 12
19 | Cc1ccc(Oc2cccc(O)c2CC(=O)O)c(Cl)c1 | – | – | Reduction (Rattus norvegicus [11]): 9
20 | CCc1ccc(Oc2ccccc2CC(=O)O)c(Cl)c1 | 32 | 0.7 | –

Row | SMILES | Reduction (Rattus norvegicus [1]) | Relative potency (Rattus norvegicus [2]) | other results
21 | O=C(Cc1ccccc1Oc1ccc(Cl)cc1Cl)NO | 28% | – | Relative potency (Rattus norvegicus [12]): 1
22 | Cc1ccc(Oc2cc(C)cc(C)c2C)c(CC(=O)O)c1 | 11 | 0.1 | –
23 | Cc1ccc(Oc2cc(C)ccc2CC(=O)O)c(Cl)c1 | – | – | Reduction (Rattus norvegicus [13]): 1
24 | Cc1ccc(Oc2cc(C(F)(F)F)cc(C(F)(F)F)c2)c(CC(=O)O)c1 | – | – | Reduction (Rattus norvegicus [3]): 10
25 | Cc1ccc(Oc2cc(C)c(Cl)cc2CC(=O)O)c(Cl)c1 | – | – | Reduction (Rattus norvegicus [6]): 14
26 | Cc1ccc(Oc2cccc(O)c2)c(CC(=O)O)c1 | – | – | Reduction (Rattus norvegicus [14]): 3
27 | COc1ccc(CC(=O)O)c(Oc2ccc(C)cc2Cl)c1 | – | – | Reduction (Rattus norvegicus [6]): 14
28 | Cc1ccc(Oc2c(C)cc(Cl)cc2Cl)c(CC(=O)O)c1 | 23 | 0.3 | –
29 | Cc1ccc(Oc2cc(Cl)c(C)cc2CC(=O)O)c(Cl)c1 | – | – | Reduction (Rattus norvegicus [15]): 7
30 | Cc1cc(Oc2ccccc2CC(=O)O)c(Cl)c(C)c1Cl | 34 | 1.2 | –
31 | Nc1cc(Cl)ccc1Oc1ccccc1CC(=O)O | – | – | Reduction (Rattus norvegicus [16]): 4
32 | CCCCCCCCCCCCc1ccc(Oc2ccc(C)cc2CC(=O)O)c(Cl)c1 | 26% | 0.3 | –
33 | O=C(O)/C=C/c1ccccc1Oc1ccc(Cl)cc1Cl | – | – | Reduction (Rattus norvegicus [5]): 8
34 | CCc1ccc(Oc2ccc(C)cc2Cl)c(CC(=O)O)c1 | – | – | Reduction (Rattus norvegicus [17]): 13
35 | Cc1ccc(Oc2cc(C)c(C)cc2Cl)c(CC(=O)O)c1 | 46 | 0.4 | –
36 | Nc1ccc(Oc2ccccc2CC(=O)O)c(Cl)c1 | – | – | Reduction (Rattus norvegicus [18]): 5
37 | Cc1ccc(Oc2cc(O)ccc2CC(=O)O)c(Cl)c1 | – | – | Reduction (Rattus norvegicus [19]): 20
38 | Cc1ccc(Oc2ccc(C3CCCCC3)cc2Cl)c(CC(=O)O)c1 | – | – | Reduction (Rattus norvegicus [20]): 2
39 | O=C(O)Cc1ccccc1Oc1ccc(Cl)cc1Cl [FENCLOFENAC] | 36 | 1 | MUD (Rattus norvegicus [8]): 800 mg/kg
